Source: ChEMBL document CHEMBL1151332, “A new prenylated flavonol from the roots of Sophora flavescens” (J Nat Prod, 1998)
≈ marks a conversion by molar mass, not a printed value. Calls of active or inactive are those of the source. The calls are words filed in the database; no cut-off is given here.

How the values were obtained:
[1] = tested on: Human alphaherpesvirus 1; experiment: Antiviral activity against HSV1 in african green monkey Vero cells assessed as virus-induced cytopathic effect after 3 days by MTT assay; format: functional, organism-based; settings: Human alphaherpesvirus 1, Vero, 72 h
In short: (§1)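 Vero cells seeded at 3 × 10³/well and grown 3-4 days to a confluent monolayer, washed, then infected with virus diluted in DME plus 2% FBS at a dose equal to 50% cell culture inhibitory dose (CCID50) for 60 min at 37 °C. Inoculum removed; medium with graded sample concentrations (below 300 µg/mL) added in duplicate; 3 days at 37 °C, 5% CO2. MTT read-out; EC50 = concentration inhibiting virus-induced CPE by 50%.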

[2] = tested on: Human alphaherpesvirus 2; experiment: Antiviral activity against HSV2 in african green monkey Vero cells assessed as virus-induced cytopathic effect after 3 days by MTT assay; format: functional, organism-based; settings: for EC50: Human alphaherpesvirus 2, Vero, 72 h; in short: as §1

Row | SMILES | EC50 [1] [µg/mL] | Activity [2] | EC50 [2] [µg/mL]
1 | C=C(C)[C@H](CC=C(C)C)Cc1c(O)cc(OC)c(C(=O)/C=C/c2ccc(O)cc2O)c1O [KURAIDIN] | > 300 | inactive | 
2 | C=C(C)[C@H](CCC(C)(C)O)Cc1c(O)cc(OC)c2c1O[C@H](c1ccc(O)cc1O)CC2=O [KURARINOL] | 60 (≈ 131 µM) |  | 44 (≈ 96.4 µM)
3 | C=C(C)[C@H](CCC(C)(C)O)Cc1c(O)cc(OC)c2c1O[C@H](c1ccc(O)cc1O)[C@@H](O)C2=O [KUSHENOL H] | > 300 |  | 162 (≈ 343 µM)
4 | C=C(C)[C@H](CCC(C)(C)O)Cc1c(O)cc(OC)c2c1O[C@H](c1ccc(O)cc1O)[C@H](O)C2=O [KUSHENOL K] | > 300 |  | 147 (≈ 311 µM)
5 | COc1cc(O)c(CC=C(C)C)c2oc(-c3ccc(O)cc3)c(O)c(=O)c12 [SOPHOFLAVESCENOL] | > 300 | inactive | 
6 | OC[C@H]1O[C@@H](Oc2ccc3c(c2)OC[C@H]2c4cc5c(cc4O[C@@H]32)OCO5)[C@H](O)[C@@H](O)[C@@H]1O [TRIFOLIRHIZIN] | > 300 | inactive | 
